According to the RNAGym collection of RNA variant scans (doi:10.1038/nmeth.2970):

B1: NELF-E aptamer (parent)
chain: CCCAACGACUGCCGAGCGAGAUUACGCUUGAGCGCCCCACUGAGGAUGCCCACGGGCGAUUGGGGCACGG

Variants of: B1
Assay: HiTS-RAP
Conditions: with NELF-E (Drosophila)
Method in brief: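 Aptamer DNA templates bearing a T7 promoter and a ter site were sequenced on an Illumina GAIIx flowcell. T7 RNA polymerase then transcribed them in situ, and GST-Tus halted transcription over 30 minutes at 37°C. After a 30-minute room-temperature equilibration with NELF-E-mOrange at 0.064 to 1000 nM in HEPES binding buffer, clusters were imaged, using only the first binding curve. Intensities normalised to sequencing intensity were averaged per sequence and fitted with weighted Hill fits to give Kd, retaining only fits whose variance stayed under 1,000,000.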

Row | Variant | Kd [nM]
1 | CCCCACGACUGCCGAGCGAGAUUACGCUGGAGCGCCCCACUGAGGAUGCCCACGGGCGAUUGGGGCACGG [A4C U29G] | 7.86
2 | CCAAACGACUGCCGAGCGAGAUUACGCUUGAGCGCCCCACUGAGGAUGCCCACGGGCGAUUGGGGCACGG [C3A] | 5.8
3 | CCUAACGACUGCCGAGCGAGAUUACGCUUGAGCGCCCCACUGAGGAUGCCCACGGGCGAUUGGGGCACGG [C3U] | 5.55
4 | CCGAACGACUGCCGAGCGAGAUUACGCUUGAGCGCCCCACUGAGGAUGCCCACGGGCGAUUGGGGCACGG [C3G] | 5.16
5 | CCCCACGACUGGCGAGCGAGAUUACGCUUGAGCGCCCCACUGAGGAUGCCCACGGGCGAUUGGGGCACGG [A4C C12G] | 7.65
6 | CCCCACGACUGCCUAGCGAGAUUACGCUUGAGCGCCCCACUGAGGAUGCCCACGGGCGAUUGGGGCACGG [A4C G14U] | 7.54
7 | CCCCACGACUGCCGAGCGAGAUUACGCUUGAGCGCCCCACGGAGGAUGCCCACGGGCGAUUGGGGCACGG [A4C U41G] | 8.98
8 | CCCGACGACUGCCGAGCGAGAUUACGCUUGAGCGCCCCUCUGAGGAUGCCCACGGGCGAUUGGGGCACGG [A4G A39U] | 25.9
9 | CCCGACGACUGCCGAGCGAGAUUACGCUUGAGCGCCCCGCUGAGGAUGCCCACGGGCGAUUGGGGCACGG [A4G A39G] | 10.6
10 | CCCGACGACUGCCGAGCGAGAUUACGCUUGAGCGCCCCCCUGAGGAUGCCCACGGGCGAUUGGGGCACGG [A4G A39C] | 30.7
11 | CCCGACGACUGCCGAGCGAGAUUACGCUUGAGCGCCCCACUGAGGAUGCCCCCGGGCGAUUGGGGCACGG [A4G A52C] | 6.42
12 | CCCGACGACUGCCGAGCGAGAUUACGCUUGAGCGCCCCACUGAGGAUGCCCGCGGGCGAUUGGGGCACGG [A4G A52G] | 4.59
13 | CCCGACGACUGCCGAGCGAGAUUACGCUUGAGCGCCCCACUGAGGAUGCCCUCGGGCGAUUGGGGCACGG [A4G A52U] | 18.3
14 | CCCCACUACUGCCGAGCGAGAUUACGCUUGAGCGCCCCACUGAGGAUGCCCACGGGCGAUUGGGGCACGG [A4C G7U] | 6.88
15 | CCCGAAGACUGCCGAGCGAGAUUACGCUUGAGCGCCCCACUGAGGAUGCCCACGGGCGAUUGGGGCACGG [A4G C6A] | 6.8
16 | CCCGAGGACUGCCGAGCGAGAUUACGCUUGAGCGCCCCACUGAGGAUGCCCACGGGCGAUUGGGGCACGG [A4G C6G] | 5.28
17 | CCCGAUGACUGCCGAGCGAGAUUACGCUUGAGCGCCCCACUGAGGAUGCCCACGGGCGAUUGGGGCACGG [A4G C6U] | 6.08
18 | CCCGACGACUGCCGAGCGAGUUUACGCUUGAGCGCCCCACUGAGGAUGCCCACGGGCGAUUGGGGCACGG [A4G A21U] | 5.84
19 | CCCGACGACUGCCGAGCGAGGUUACGCUUGAGCGCCCCACUGAGGAUGCCCACGGGCGAUUGGGGCACGG [A4G A21G] | 6
20 | CCCGACGCCUGCCGAGCGAGAUUACGCUUGAGCGCCCCACUGAGGAUGCCCACGGGCGAUUGGGGCACGG [A4G A8C] | 6.29

Row | Variant | Kd [nM]
21 | CCCGACGUCUGCCGAGCGAGAUUACGCUUGAGCGCCCCACUGAGGAUGCCCACGGGCGAUUGGGGCACGG [A4G A8U] | 6.21
22 | CCCGACGGCUGCCGAGCGAGAUUACGCUUGAGCGCCCCACUGAGGAUGCCCACGGGCGAUUGGGGCACGG [A4G A8G] | 5.83
23 | CCCGACGACUGCCGAGCGAGAUUAAGCUUGAGCGCCCCACUGAGGAUGCCCACGGGCGAUUGGGGCACGG [A4G C25A] | 6.24
24 | CCCGACGACUGCCGAGCGAGAUUAUGCUUGAGCGCCCCACUGAGGAUGCCCACGGGCGAUUGGGGCACGG [A4G C25U] | 6.15
25 | CCCGACGACUGCCGAGCGAGAUUAGGCUUGAGCGCCCCACUGAGGAUGCCCACGGGCGAUUGGGGCACGG [A4G C25G] | 5.98
26 | GCCAACGACUGCCGAGCGAGAUUACGCUUGAGCGCCCCACUGAGGAUGCCCACGGGCGAUUGGGGCACGG [C1G] | 4.93
27 | ACCAACGACUGCCGAGCGAGAUUACGCUUGAGCGCCCCACUGAGGAUGCCCACGGGCGAUUGGGGCACGG [C1A] | 4.94
28 | UCCAACGACUGCCGAGCGAGAUUACGCUUGAGCGCCCCACUGAGGAUGCCCACGGGCGAUUGGGGCACGG [C1U] | 4.73
29 | CCCGACGACUGCCGAGCGAGAUUACGCUUGAGCGCCCCACUGAGGUUGCCCACGGGCGAUUGGGGCACGG [A4G A46U] | 72.7
30 | CCCGACGACUGCCGAGCGAGAUUACGCUUGAGCGCCCCACUGAGGGUGCCCACGGGCGAUUGGGGCACGG [A4G A46G] | 37.6
31 | CUCAACGACUGCCGAGCGAGAUUACGCUUGAGCGCCCCACUGAGGAUGCCCACGGGCGAUUGGGGCACGG [C2U] | 5.27
32 | CGCAACGACUGCCGAGCGAGAUUACGCUUGAGCGCCCCACUGAGGAUGCCCACGGGCGAUUGGGGCACGG [C2G] | 5.3
33 | CACAACGACUGCCGAGCGAGAUUACGCUUGAGCGCCCCACUGAGGAUGCCCACGGGCGAUUGGGGCACGG [C2A] | 5.18
34 | CCCGACGACUGCCGAGCGAGAUUACGCUUGAGCGCCCCACUGUGGAUGCCCACGGGCGAUUGGGGCACGG [A4G A43U] | 57
35 | CCCGACGACUGCCGAGCGAGAUUACGCUUGAGCGCCCCACUGCGGAUGCCCACGGGCGAUUGGGGCACGG [A4G A43C] | 90.1
36 | CCCGACGACUGCCGAGCGAGAUUACGCUUGAGCGCCCCACUGGGGAUGCCCACGGGCGAUUGGGGCACGG [A4G A43G] | 22.2
37 | CCCGACGACUGUCGAGCGAGAUUACGCUUGAGCGCCCCACUGAGGAUGCCCACGGGCGAUUGGGGCACGG [A4G C12U] | 5.25
38 | CCCGACGACUGACGAGCGAGAUUACGCUUGAGCGCCCCACUGAGGAUGCCCACGGGCGAUUGGGGCACGG [A4G C12A] | 5.36
39 | CCCGACGACUGGCGAGCGAGAUUACGCUUGAGCGCCCCACUGAGGAUGCCCACGGGCGAUUGGGGCACGG [A4G C12G] | 5.9
